Data from ChEMBL document CHEMBL4118021, “Studies of TAK1-centered polypharmacology with novel covalent TAK1 inhibitors” (Bioorg Med Chem, 2017).

What was measured:
Assay type in all cases: cell-based
[1] = target: Serine/threonine-protein kinase PRP4 homolog (Homo sapiens) (UniProt Q13523); assay: Inhibition of PRP4 in human SKCO1 cells at 1 uM after 4 hrs using biotin labeled CNILHADIKPDNILVNESK probe by mass-spectrometric analysis relative to control
How it was run: (§1)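 Live SK-CO-1 cells exposed to compound at 1 μM or DMSO for 4 h (KiNativ). Lysates then labeled with lysine-reactive ATP/ADP-biotin probe, and probe-labeled kinase peptides quantified by mass spectrometry. Percent inhibition of probe-dependent recovery calculated relative to DMSO-treated cells.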

[2] = target: T1, STE20-related kinase adapter protein beta (Homo sapiens) (UniProt Q9C0K7); assay: Inhibition of STLK6 in human SKCO1 cells at 1 uM after 4 hrs using biotin labeled SIKASHILISGDGLVTLSGLSHLHSLV probe by mass-spectrometric analysis relative to control; how it was run: as §1
T1 sequence (whole entry): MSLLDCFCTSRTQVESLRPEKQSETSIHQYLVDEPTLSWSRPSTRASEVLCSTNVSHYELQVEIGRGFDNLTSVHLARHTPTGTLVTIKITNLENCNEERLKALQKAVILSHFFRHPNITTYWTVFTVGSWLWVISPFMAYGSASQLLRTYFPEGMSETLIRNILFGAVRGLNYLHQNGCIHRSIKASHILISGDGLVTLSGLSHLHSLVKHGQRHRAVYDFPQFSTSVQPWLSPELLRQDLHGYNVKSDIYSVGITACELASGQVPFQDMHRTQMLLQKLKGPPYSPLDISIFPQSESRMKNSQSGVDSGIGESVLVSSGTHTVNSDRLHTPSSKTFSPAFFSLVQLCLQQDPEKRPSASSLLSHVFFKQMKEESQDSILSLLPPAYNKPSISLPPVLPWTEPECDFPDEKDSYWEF

[3] = target: Fibroblast growth factor receptor 1 (Homo sapiens) (UniProt P11362); assay: Inhibition of FGFR1 in human SKCO1 cells at 1 uM after 4 hrs using biotin labeled VAVKMLK probe by mass-spectrometric analysis relative to control; conditions: pooled result: one value given for 4 cell lines, strains, targets or settings
[4] = target: T2, Serine/threonine-protein kinase Nek9 (Homo sapiens) (UniProt Q8TD19); assay: Inhibition of NEK9 in human SKCO1 cells at 1 uM after 4 hrs using biotin labeled DIKTLNIFLTK probe by mass-spectrometric analysis relative to control; how it was run: as §1
T2 sequence (whole entry): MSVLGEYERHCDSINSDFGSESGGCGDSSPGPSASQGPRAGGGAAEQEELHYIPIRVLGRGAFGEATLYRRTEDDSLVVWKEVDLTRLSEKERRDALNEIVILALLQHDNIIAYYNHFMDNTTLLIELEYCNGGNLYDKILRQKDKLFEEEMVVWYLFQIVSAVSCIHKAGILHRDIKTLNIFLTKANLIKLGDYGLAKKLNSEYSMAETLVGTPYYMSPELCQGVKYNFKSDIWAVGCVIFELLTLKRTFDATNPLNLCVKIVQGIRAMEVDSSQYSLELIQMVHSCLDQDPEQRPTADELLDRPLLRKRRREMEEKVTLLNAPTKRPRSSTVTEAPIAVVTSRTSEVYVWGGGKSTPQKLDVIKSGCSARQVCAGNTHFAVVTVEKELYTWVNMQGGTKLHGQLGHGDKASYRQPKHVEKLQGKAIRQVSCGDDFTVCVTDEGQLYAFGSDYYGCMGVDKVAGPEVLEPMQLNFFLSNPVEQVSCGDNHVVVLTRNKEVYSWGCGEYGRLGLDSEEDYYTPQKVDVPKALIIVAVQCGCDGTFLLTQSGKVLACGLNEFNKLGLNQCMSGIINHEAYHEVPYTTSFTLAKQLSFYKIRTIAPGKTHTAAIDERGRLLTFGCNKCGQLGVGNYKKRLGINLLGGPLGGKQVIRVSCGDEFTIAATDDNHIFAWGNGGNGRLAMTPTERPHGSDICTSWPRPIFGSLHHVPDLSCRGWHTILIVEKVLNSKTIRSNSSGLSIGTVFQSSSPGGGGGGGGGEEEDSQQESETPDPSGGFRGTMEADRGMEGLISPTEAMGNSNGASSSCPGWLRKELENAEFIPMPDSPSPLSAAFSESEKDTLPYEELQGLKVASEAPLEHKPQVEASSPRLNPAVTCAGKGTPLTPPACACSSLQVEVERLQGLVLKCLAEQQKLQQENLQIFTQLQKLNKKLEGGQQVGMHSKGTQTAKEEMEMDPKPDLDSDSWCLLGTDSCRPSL

[5] = target: Ribosomal protein S6 kinase alpha-4 (Homo sapiens) (UniProt O75676); assay: Inhibition of MSK2 domain1 in human SKCO1 cells at 1 uM after 4 hrs using biotin labeled DLKLENVLLDSEGHIVLTDFGLSK probe by mass-spectrometric analysis relative to control
[6] = target: Serine/threonine-protein kinase VRK2 (Homo sapiens) (UniProt Q86Y07); assay: Inhibition of VRK2 in human SKCO1 cells at 1 uM after 4 hrs using biotin labeled MLDVLEYIHENEYVHGDIKAANLLLYK probe by mass-spectrometric analysis relative to control; how it was run: as §1
[7] = target: 5'-AMP-activated protein kinase catalytic subunit alpha-1 (Homo sapiens) (UniProt Q13131); assay: Inhibition of AMPKa1 in human SKCO1 cells at 1 uM after 4 hrs using biotin labeled DLKPENVLLDAHMNAK probe by mass-spectrometric analysis relative to control
How it was run: (§2)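 Live SK-CO-1 cells were treated 4 h with compound at 1 μM or DMSO, then lysed. Lysates were labeled with a lysine-reactive ATP/ADP-biotin probe and analysed by mass spectrometry. Percent inhibition is the loss of probe-dependent recovery of the kinase peptide relative to DMSO.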

[8] = target: T3, Aurora kinase A (Homo sapiens) (UniProt O14965); assay: Inhibition of AurA in human SKCO1 cells at 1 uM after 4 hrs using biotin labeled FILALKVLFK probe by mass-spectrometric analysis relative to control; how it was run: as §2
T3 sequence (whole entry): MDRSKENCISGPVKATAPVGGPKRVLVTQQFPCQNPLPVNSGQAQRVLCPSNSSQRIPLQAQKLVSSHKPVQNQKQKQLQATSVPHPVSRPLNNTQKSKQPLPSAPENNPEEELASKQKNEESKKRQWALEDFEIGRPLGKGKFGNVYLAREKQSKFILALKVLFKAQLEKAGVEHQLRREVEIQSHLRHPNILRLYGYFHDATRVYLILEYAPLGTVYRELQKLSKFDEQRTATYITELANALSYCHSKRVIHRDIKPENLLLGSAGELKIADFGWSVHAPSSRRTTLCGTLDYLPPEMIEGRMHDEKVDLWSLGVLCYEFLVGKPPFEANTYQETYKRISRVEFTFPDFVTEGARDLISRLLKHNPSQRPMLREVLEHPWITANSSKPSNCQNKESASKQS

Sequence of Serine/threonine-protein kinase PRP4 homolog (Homo sapiens) (Q13523 whole entry): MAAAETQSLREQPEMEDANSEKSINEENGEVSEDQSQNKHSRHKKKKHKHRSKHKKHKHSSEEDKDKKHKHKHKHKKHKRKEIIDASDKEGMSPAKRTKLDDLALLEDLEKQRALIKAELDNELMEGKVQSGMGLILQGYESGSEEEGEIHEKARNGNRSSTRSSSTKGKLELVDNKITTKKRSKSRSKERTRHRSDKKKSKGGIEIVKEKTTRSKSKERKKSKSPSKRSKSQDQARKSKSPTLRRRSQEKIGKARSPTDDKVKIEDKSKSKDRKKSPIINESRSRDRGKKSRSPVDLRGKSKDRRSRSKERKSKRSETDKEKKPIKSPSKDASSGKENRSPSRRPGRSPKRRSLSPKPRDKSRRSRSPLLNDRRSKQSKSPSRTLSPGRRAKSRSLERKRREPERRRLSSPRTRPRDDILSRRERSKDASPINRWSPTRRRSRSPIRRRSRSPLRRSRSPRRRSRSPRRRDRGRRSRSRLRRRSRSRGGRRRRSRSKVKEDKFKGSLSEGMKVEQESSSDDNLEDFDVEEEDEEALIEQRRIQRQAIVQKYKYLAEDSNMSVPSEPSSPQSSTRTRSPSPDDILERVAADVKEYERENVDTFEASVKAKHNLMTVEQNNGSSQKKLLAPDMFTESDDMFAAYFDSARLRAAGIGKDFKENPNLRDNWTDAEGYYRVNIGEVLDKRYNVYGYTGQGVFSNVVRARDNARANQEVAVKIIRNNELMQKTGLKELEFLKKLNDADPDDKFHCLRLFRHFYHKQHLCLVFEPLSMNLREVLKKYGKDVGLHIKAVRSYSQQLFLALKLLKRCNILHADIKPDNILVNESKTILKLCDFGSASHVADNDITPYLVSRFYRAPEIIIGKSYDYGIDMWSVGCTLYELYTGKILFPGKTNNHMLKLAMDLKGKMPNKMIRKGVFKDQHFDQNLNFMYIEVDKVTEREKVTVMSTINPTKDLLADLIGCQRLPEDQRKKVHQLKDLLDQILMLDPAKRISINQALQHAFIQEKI
Sequence of 5'-AMP-activated protein kinase catalytic subunit alpha-1 (Homo sapiens) (Q13131 whole entry, looked up): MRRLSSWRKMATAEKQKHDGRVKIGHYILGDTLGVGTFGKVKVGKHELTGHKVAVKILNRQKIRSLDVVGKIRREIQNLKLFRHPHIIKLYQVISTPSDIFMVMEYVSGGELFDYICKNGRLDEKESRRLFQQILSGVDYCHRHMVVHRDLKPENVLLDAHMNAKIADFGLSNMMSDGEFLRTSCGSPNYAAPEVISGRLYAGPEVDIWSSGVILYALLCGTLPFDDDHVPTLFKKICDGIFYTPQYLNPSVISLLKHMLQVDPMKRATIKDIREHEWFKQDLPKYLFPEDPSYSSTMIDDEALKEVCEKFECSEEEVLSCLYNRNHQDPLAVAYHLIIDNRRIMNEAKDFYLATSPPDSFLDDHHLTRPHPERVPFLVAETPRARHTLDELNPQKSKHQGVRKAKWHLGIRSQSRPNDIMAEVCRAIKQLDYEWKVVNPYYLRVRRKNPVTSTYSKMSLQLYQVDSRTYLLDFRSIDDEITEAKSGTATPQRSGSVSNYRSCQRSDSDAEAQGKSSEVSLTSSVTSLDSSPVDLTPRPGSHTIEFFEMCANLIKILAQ
Sequence of Ribosomal protein S6 kinase alpha-4 (Homo sapiens) (O75676 whole entry, looked up, the tested form may be a part): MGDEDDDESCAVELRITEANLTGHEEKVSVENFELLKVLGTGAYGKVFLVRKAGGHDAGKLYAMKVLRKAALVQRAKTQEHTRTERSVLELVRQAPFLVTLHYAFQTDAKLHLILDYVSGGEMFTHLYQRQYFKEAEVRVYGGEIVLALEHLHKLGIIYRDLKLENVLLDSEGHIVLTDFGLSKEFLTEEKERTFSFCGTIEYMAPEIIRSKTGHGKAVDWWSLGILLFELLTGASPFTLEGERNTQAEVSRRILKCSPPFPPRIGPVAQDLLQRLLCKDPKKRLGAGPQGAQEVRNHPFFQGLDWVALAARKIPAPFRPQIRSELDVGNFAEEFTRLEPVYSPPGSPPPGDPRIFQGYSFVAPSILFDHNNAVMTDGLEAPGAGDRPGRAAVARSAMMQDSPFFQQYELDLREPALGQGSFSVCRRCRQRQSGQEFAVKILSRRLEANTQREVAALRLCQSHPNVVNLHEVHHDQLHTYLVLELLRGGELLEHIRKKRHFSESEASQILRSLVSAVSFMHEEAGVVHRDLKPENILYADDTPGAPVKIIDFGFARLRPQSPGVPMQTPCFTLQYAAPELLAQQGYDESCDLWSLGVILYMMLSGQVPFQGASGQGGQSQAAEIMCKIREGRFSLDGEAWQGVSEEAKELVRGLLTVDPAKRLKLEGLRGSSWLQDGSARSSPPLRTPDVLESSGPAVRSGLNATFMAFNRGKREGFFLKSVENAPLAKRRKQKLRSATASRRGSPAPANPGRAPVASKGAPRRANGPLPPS
Sequence of Serine/threonine-protein kinase VRK2 (Homo sapiens) (Q86Y07 whole entry): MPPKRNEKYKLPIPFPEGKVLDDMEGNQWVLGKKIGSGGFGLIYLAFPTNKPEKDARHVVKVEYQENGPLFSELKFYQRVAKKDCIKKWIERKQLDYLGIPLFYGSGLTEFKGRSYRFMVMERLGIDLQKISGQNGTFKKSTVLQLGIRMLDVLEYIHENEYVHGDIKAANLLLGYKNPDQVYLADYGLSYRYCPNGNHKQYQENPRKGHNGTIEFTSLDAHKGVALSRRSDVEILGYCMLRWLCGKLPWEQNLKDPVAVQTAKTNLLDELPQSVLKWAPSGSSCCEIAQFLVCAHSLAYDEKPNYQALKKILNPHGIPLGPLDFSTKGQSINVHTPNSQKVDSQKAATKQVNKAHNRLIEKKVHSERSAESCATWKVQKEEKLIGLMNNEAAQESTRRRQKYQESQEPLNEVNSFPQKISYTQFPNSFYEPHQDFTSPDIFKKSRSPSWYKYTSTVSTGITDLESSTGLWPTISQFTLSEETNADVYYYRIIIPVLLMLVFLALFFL
Sequence of Fibroblast growth factor receptor 1 (Homo sapiens) (P11362 22-822 limits assumed): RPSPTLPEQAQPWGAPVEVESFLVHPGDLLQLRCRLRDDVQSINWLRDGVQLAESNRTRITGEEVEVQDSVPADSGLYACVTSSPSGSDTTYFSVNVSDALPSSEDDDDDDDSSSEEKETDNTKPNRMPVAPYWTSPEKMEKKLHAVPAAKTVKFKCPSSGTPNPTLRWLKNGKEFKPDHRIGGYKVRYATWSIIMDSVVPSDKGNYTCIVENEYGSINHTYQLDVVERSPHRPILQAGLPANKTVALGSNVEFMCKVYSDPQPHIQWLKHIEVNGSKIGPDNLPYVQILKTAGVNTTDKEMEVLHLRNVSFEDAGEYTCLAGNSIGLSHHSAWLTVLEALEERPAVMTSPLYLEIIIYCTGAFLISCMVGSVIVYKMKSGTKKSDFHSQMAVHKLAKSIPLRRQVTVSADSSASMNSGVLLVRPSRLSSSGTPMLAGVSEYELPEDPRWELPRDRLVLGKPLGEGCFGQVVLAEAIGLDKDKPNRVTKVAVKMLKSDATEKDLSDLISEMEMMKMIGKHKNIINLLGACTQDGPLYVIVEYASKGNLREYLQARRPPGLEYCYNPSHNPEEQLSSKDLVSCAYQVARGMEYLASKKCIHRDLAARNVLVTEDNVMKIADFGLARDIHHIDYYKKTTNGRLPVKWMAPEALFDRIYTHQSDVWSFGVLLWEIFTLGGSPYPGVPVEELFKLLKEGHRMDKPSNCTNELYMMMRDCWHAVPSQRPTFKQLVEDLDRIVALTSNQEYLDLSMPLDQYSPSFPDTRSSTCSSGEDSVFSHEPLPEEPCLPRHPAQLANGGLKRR

Structure (SMILES) | inhibition [1] | inhibition [2] | inhibition [3] | inhibition [4] | inhibition [5] | inhibition [6] | inhibition [7] | inhibition [8]
COc1cc(O)c2c(c1)/C=C/C[C@H](O)[C@H](O)C(=O)/C=C\C[C@H](C)OC2=O | 15.4% | 24.9% | 18.4% | 24.7% | 39.8% | 20.4% | 33.6% | 59.4%
C=CC(=O)Nc1ccccc1Nc1nc(Nc2ccc(N3CCN(C)CC3)cc2)ncc1Cl | 32.7% | 27.1% | 33.7% | 3.2% | 24.5% | 10.3% | 76% | 87.2%
C=CC(=O)Nc1ccccc1Oc1nc(Nc2cnn(CCOC)c2)ncc1Cl | 18.7% | 34.4% | 7.6% | 9% | 10.4% | 3.6% | 0.2% | 52.6%
